System: not listed separately
Assay: Clearance in rat at 1.6 mg/kg administered as intra-arterial infusion for 10 mins and 3.6 mg/kg, po
Type: ADME, organism-based
Details: in vivo
In short: (§1)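 Rats, 3 animals per compound; values are means. Intravenous arm: intra-arterial infusion over 10 min. Oral arm: dosing by gavage. Both routes used a vehicle of 40% PEG 400, 40% water and 20% ethanol. Parameters were derived from plasma concentrations across the infusion and oral arms.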

Row | Compound | clearance [mL/min/kg]
1 | COc1cccc2c1C(NC[C@]1(c3ccccc3)CC[C@H](OC(=O)Nc3nnc(C4CC4)s3)CC1)=NS2(=O)=O | 6.8

Molecular target: hERG (KCNH2) (Homo sapiens, UniProt Q12809)
Assay: Inhibition of human ERG at 10 uM relative to control
Details: not given
In short: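 Screening panel of over 37 receptors and enzymes relevant to cardiovascular effects or toxicity. Each target was tested at a single concentration of 10 µM, with % activity reported.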

Sequence of hERG (KCNH2) (Q12809 whole entry): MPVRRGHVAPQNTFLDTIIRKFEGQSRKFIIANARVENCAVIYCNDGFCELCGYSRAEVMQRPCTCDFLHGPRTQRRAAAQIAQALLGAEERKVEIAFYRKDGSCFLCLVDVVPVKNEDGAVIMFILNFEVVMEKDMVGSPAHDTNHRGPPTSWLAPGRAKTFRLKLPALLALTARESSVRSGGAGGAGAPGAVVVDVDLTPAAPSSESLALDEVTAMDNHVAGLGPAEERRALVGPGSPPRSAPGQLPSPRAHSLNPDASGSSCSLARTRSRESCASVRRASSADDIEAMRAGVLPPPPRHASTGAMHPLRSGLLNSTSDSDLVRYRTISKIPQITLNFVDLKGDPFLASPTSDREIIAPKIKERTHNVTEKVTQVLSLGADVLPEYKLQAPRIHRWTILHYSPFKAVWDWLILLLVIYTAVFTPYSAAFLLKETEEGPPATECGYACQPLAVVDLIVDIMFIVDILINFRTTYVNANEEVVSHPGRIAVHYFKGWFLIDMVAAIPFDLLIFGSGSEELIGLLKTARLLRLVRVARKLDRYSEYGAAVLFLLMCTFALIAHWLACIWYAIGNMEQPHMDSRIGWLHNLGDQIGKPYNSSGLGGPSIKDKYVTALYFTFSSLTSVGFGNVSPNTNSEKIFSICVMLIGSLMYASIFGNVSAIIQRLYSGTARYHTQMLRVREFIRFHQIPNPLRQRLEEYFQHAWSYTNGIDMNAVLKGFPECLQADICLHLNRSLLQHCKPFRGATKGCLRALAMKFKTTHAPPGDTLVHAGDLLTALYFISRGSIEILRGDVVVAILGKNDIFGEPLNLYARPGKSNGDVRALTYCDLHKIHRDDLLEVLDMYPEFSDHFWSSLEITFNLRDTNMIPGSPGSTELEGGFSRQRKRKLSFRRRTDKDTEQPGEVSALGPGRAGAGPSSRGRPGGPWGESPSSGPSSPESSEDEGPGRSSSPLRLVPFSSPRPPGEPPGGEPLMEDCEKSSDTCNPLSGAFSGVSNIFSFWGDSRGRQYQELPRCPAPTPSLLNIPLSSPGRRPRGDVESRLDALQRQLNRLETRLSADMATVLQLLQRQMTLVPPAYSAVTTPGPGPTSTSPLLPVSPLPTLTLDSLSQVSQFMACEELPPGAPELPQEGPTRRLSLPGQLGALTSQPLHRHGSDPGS

Row | Compound | inhibition at 10 µM [%]
2 | COc1cccc2c1C(NC[C@]1(c3ccccc3)CC[C@H](OC(=O)Nc3nnc(C4CC4)s3)CC1)=NS2(=O)=O | 17
3 | COc1cccc2c1C(NC[C@]1(c3ccccc3)CC[C@H](NC(=O)OCC(F)(F)F)CC1)=NS2(=O)=O | 47
4 | CCS(=O)(=O)N[C@H]1CC[C@](CNC2=NS(=O)(=O)c3cccc(OC)c32)(c2ccccc2)CC1 | 59

System: Rattus norvegicus
Assay: Induction of QT interval prolongation in rat at 3 mg/kg, iv administered as infusion for 5 mins by ECG analysis
Type: functional
Details: not given
In short: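 Rats were dosed at 3 mg/Kg. Block of IKur was read as the percent change in the ECG QT interval; mean blood pressure and plasma concentration were recorded alongside. Values are means of 2-4 experiments.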

Row | Compound | Activity [%]
5 | COc1cccc2c1C(NC[C@]1(c3ccccc3)CC[C@H](OC(=O)Nc3nnc(C4CC4)s3)CC1)=NS2(=O)=O | 23

Molecular target: T1, Potassium voltage-gated channel subfamily A member 5 (Homo sapiens, UniProt P22460)
Assay: Inhibition of human KV1.5 expressed in mouse L929 cells assessed as decrease in ultrarapid potassium current amplitude
Type: cell-based
Details: not given
In short: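 Potassium current block was measured in mouse fibroblast L929 cells expressing human KV1.5. IC50 values are means of 2-4 experiments.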

T1 sequence (P22460 whole entry): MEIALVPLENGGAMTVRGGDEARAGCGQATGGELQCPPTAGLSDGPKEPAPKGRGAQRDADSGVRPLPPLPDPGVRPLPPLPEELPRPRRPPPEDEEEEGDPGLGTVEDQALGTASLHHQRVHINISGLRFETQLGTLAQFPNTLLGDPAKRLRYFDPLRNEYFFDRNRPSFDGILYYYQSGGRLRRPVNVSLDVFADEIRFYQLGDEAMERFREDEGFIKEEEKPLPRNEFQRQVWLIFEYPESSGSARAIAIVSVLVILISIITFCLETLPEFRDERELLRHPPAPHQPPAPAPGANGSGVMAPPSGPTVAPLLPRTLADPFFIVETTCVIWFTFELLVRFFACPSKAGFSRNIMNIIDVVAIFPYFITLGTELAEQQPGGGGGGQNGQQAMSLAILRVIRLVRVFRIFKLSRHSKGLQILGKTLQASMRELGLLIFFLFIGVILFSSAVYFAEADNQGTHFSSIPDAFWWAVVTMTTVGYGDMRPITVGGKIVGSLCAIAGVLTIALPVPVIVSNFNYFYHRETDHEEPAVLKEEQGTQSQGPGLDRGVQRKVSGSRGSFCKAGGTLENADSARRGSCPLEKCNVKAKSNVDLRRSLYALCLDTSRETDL

Row | Compound | IC50 [nM]
6 | COc1cccc2snc(NCC(C)(C)c3ccccc3)c12 | 24
7 | COc1cccc2c1C(NC[C@]1(c3ccccc3)CC[C@H](OC(=O)N(C)CCN(C)C)CC1)=NS2(=O)=O | > 10000
8 | COc1cccc2c1C(NC[C@]1(c3ccccc3)CC[C@H](OC(=O)Nc3nnc(C4CC4)s3)CC1)=NS2(=O)=O | 92
9 | CCNC(=O)N[C@H]1CC[C@](CNC2=NS(=O)(=O)c3cccc(OC)c32)(c2ccccc2)CC1 | > 10000
10 | COc1cccc2c1C(NC[C@]1(c3ccccc3)CC[C@H](NC(=O)OCC(F)(F)F)CC1)=NS2(=O)=O | 28
11 | COc1cccc2c1C(NC[C@]1(c3ccccc3)CC[C@H](OC(=O)NC3CC3)CC1)=NS2(=O)=O | 170
12 | COc1cccc2c1C(NC[C@]1(c3ccccc3)CC[C@H](NS(N)(=O)=O)CC1)=NS2(=O)=O | > 10000
13 | CCNC(=O)O[C@H]1CC[C@](CNC2=NS(=O)(=O)c3cccc(OC)c32)(c2ccccc2)CC1 | 65
14 | COc1cccc2c1C(NC[C@]1(c3ccccc3)CC[C@@H](O)CC1)=NS2(=O)=O | > 300
15 | COc1cccc2c1C(NC[C@]1(c3ccccc3)CC[C@H](OC(=O)NCCO)CC1)=NS2(=O)=O | > 10000
16 | CCS(=O)(=O)N[C@H]1CC[C@](CNC2=NS(=O)(=O)c3cccc(OC)c32)(c2ccccc2)CC1 | 60

System: not listed separately
Assay: Metabolic stability in mouse liver microsomes assessed as compound remaining at 3 uM after 10 mins
Type: ADME
Details: read-out: Stability
In short: (§2)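 Parent compound at 3 µM was incubated 10 min in human, rat or mouse liver microsomes with appropriate co-factors. Read-out is percent of parent remaining.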

Row | Compound | remaining at 10 min, 3 µM [%]
17 | COc1cccc2c1C(NC[C@]1(c3ccccc3)CC[C@H](OC(=O)Nc3nnc(C4CC4)s3)CC1)=NS2(=O)=O | 66
18 | COc1cccc2c1C(NC[C@]1(c3ccccc3)CC[C@H](NC(=O)OCC(F)(F)F)CC1)=NS2(=O)=O | 48
19 | COc1cccc2c1C(NC[C@]1(c3ccccc3)CC[C@H](OC(=O)NC3CC3)CC1)=NS2(=O)=O | < 1
20 | CCNC(=O)O[C@H]1CC[C@](CNC2=NS(=O)(=O)c3cccc(OC)c32)(c2ccccc2)CC1 | < 1
21 | COc1cccc2c1C(NC[C@]1(c3ccccc3)CC[C@@H](O)CC1)=NS2(=O)=O | 73
22 | CCS(=O)(=O)N[C@H]1CC[C@](CNC2=NS(=O)(=O)c3cccc(OC)c32)(c2ccccc2)CC1 | 30

Molecular target: T1, Potassium voltage-gated channel subfamily A member 5
Assay: Inhibition of human KV1.5 expressed in mouse L929 cells assessed as decrease in ultrarapid potassium current amplitude relative to control
Type: cell-based
Design: concentration or dose not given beside the values
Details: concentration not given here
In short: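 Potassium current block in mouse fibroblast L929 cells expressing human Kv1.5. IC50 values are means of 2-4 experiments.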

Row | Compound | inhibition [%]
23 | COc1cccc2c1C(NC[C@]1(c3ccccc3)CC[C@H](OC(=O)N(C)CCN(C)C)CC1)=NS2(=O)=O | 4
24 | CCNC(=O)N[C@H]1CC[C@](CNC2=NS(=O)(=O)c3cccc(OC)c32)(c2ccccc2)CC1 | 20
25 | COc1cccc2c1C(NC[C@]1(c3ccccc3)CC[C@H](NS(N)(=O)=O)CC1)=NS2(=O)=O | 18
26 | COc1cccc2c1C(NC[C@]1(c3ccccc3)CC[C@@H](O)CC1)=NS2(=O)=O | 14
27 | COc1cccc2c1C(NC[C@]1(c3ccccc3)CC[C@H](OC(=O)NCCO)CC1)=NS2(=O)=O | 27

System: Oryctolagus cuniculus
Assay: Toxicity in rabbit assessed as increase in blood pressure at 0.3 to 3 mg/kg
Type: organism-based
Details: in vivo
In short: (§3)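 Rabbits were dosed at 0.3, 1.0 and 3.0 mg/Kg. Effective refractory period was measured in atrium and ventricle, and blood pressure was recorded. The plasma concentration giving 20% atrial ERP prolongation (EC20) was calculated.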

Row | Compound | Activity [%]
28 | COc1cccc2c1C(NC[C@]1(c3ccccc3)CC[C@H](OC(=O)Nc3nnc(C4CC4)s3)CC1)=NS2(=O)=O | 6

System: not listed separately
Assay: Metabolic stability in human liver microsomes assessed as compound remaining at 3 uM after 10 mins
Type: ADME
Details: read-out: Stability
In short: as §2

Row | Compound | remaining at 10 min, 3 µM [%]
29 | COc1cccc2snc(NCC(C)(C)c3ccccc3)c12 | 13
30 | COc1cccc2c1C(NC[C@]1(c3ccccc3)CC[C@H](OC(=O)Nc3nnc(C4CC4)s3)CC1)=NS2(=O)=O | 75
31 | COc1cccc2c1C(NC[C@]1(c3ccccc3)CC[C@H](NC(=O)OCC(F)(F)F)CC1)=NS2(=O)=O | 95
32 | COc1cccc2c1C(NC[C@]1(c3ccccc3)CC[C@H](OC(=O)NC3CC3)CC1)=NS2(=O)=O | 9
33 | CCNC(=O)O[C@H]1CC[C@](CNC2=NS(=O)(=O)c3cccc(OC)c32)(c2ccccc2)CC1 | 2
34 | COc1cccc2c1C(NC[C@]1(c3ccccc3)CC[C@@H](O)CC1)=NS2(=O)=O | 98
35 | CCS(=O)(=O)N[C@H]1CC[C@](CNC2=NS(=O)(=O)c3cccc(OC)c32)(c2ccccc2)CC1 | 75

System: not listed separately
Assay: Volume of distribution at steady state in rat at 1.6 mg/kg administered as intra-arterial infusion for 10 mins and 3.6 mg/kg, po
Type: ADME, organism-based
Details: in vivo, read-out: Vdss
In short: as §1

Row | Compound | Vd [L/kg]
36 | COc1cccc2c1C(NC[C@]1(c3ccccc3)CC[C@H](OC(=O)Nc3nnc(C4CC4)s3)CC1)=NS2(=O)=O | 0.9

System: not listed separately
Assay: Cmax in rat at 1.6 mg/kg administered as intra-arterial infusion for 10 mins and 3.6 mg/kg, po
Type: ADME, organism-based
Design: route oral
Details: in vivo
In short: as §1

Row | Compound | Cmax [µM]
37 | COc1cccc2c1C(NC[C@]1(c3ccccc3)CC[C@H](OC(=O)Nc3nnc(C4CC4)s3)CC1)=NS2(=O)=O | 0.011

System: not listed separately
Assay: Cmax in rabbit at 0.3 to 3 mg/kg
Type: ADME, organism-based, Oryctolagus cuniculus
Details: in vivo
In short: as §3

Row | Compound | Cmax [µM]
38 | COc1cccc2c1C(NC[C@]1(c3ccccc3)CC[C@H](OC(=O)Nc3nnc(C4CC4)s3)CC1)=NS2(=O)=O | 23

Organism: Oryctolagus cuniculus
Assay: Induction of […] effective refractory period prolongation in rabbit
Type: functional
Details: not given
In short: as §3

Row | Compound | EC20 [nM]
39 | COc1cccc2c1C(NC[C@]1(c3ccccc3)CC[C@H](OC(=O)Nc3nnc(C4CC4)s3)CC1)=NS2(=O)=O | 23000

System: not listed separately
Assay: Oral bioavailability in rat at 3.6 mg/kg
Type: ADME, organism-based
Details: in vivo
In short: as §1

Row | Compound | bioavailability [%]
40 | COc1cccc2c1C(NC[C@]1(c3ccccc3)CC[C@H](OC(=O)Nc3nnc(C4CC4)s3)CC1)=NS2(=O)=O | 1

System: not listed separately
Assay: Metabolic stability in rat liver microsomes assessed as compound remaining at 3 uM after 10 mins
Type: ADME
Details: read-out: Stability
In short: as §2

Row | Compound | remaining at 10 min, 3 µM [%]
41 | COc1cccc2c1C(NC[C@]1(c3ccccc3)CC[C@H](OC(=O)Nc3nnc(C4CC4)s3)CC1)=NS2(=O)=O | 70
42 | COc1cccc2c1C(NC[C@]1(c3ccccc3)CC[C@H](NC(=O)OCC(F)(F)F)CC1)=NS2(=O)=O | 57
43 | COc1cccc2c1C(NC[C@]1(c3ccccc3)CC[C@H](OC(=O)NC3CC3)CC1)=NS2(=O)=O | 5
44 | CCNC(=O)O[C@H]1CC[C@](CNC2=NS(=O)(=O)c3cccc(OC)c32)(c2ccccc2)CC1 | < 1
45 | COc1cccc2c1C(NC[C@]1(c3ccccc3)CC[C@@H](O)CC1)=NS2(=O)=O | 73
46 | CCS(=O)(=O)N[C@H]1CC[C@](CNC2=NS(=O)(=O)c3cccc(OC)c32)(c2ccccc2)CC1 | 67

System: Rattus norvegicus
Assay: Toxicity in rat assessed as increase in blood pressure at 3 mg/kg, iv administered as infusion for 5 mins
Type: organism-based
Details: in vivo
In short: (§4)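 Rats were dosed at 3 mg/Kg. QT interval on ECG, mean blood pressure (% change) and plasma concentration were measured. Values are means of 2-4 experiments.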

Row | Compound | Activity [%]
47 | COc1cccc2c1C(NC[C@]1(c3ccccc3)CC[C@H](OC(=O)Nc3nnc(C4CC4)s3)CC1)=NS2(=O)=O | 19

System: not listed separately
Assay: AUC in rat at 3.6 mg/kg, po
Type: ADME, organism-based
Details: in vivo
In short: as §1

Row | Compound | AUC [µM·h]
48 | COc1cccc2c1C(NC[C@]1(c3ccccc3)CC[C@H](OC(=O)Nc3nnc(C4CC4)s3)CC1)=NS2(=O)=O | 0.2

System: not listed separately
Assay: Plasma concentration in rat at 3 mg/kg, iv administered as infusion for 5 mins
Type: ADME, organism-based
Details: not given
In short: as §4

Row | Compound | concentration at 5 min [µM]
49 | COc1cccc2c1C(NC[C@]1(c3ccccc3)CC[C@H](OC(=O)Nc3nnc(C4CC4)s3)CC1)=NS2(=O)=O | 72

Organism: Homo sapiens
Assay: Inhibition of sodium channel (unknown origin) at 10 uM relative to control
Details: not given
In short: (§5)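 Calcium (ICa) and sodium (INa) currents were measured as percent inhibition at a single concentration of 10 µM. Values are means of 2-4 experiments.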

Row | Compound | inhibition [%]
50 | COc1cccc2c1C(NC[C@]1(c3ccccc3)CC[C@H](OC(=O)Nc3nnc(C4CC4)s3)CC1)=NS2(=O)=O | 21
51 | COc1cccc2c1C(NC[C@]1(c3ccccc3)CC[C@H](NC(=O)OCC(F)(F)F)CC1)=NS2(=O)=O | 23
52 | CCS(=O)(=O)N[C@H]1CC[C@](CNC2=NS(=O)(=O)c3cccc(OC)c32)(c2ccccc2)CC1 | 7

System: not listed separately
Assay: Half life in rat at 1.6 mg/kg administered as intra-arterial infusion for 10 mins and 3.6 mg/kg, po
Type: ADME, organism-based
Details: in vivo
In short: as §1

Row | Compound | half-life [h]
53 | COc1cccc2c1C(NC[C@]1(c3ccccc3)CC[C@H](OC(=O)Nc3nnc(C4CC4)s3)CC1)=NS2(=O)=O | 2.3

Organism: Homo sapiens
Assay: Inhibition of calcium channel (unknown origin) at 10 uM relative to control
Details: not given
In short: as §5

Row | Compound | inhibition [%]
54 | COc1cccc2c1C(NC[C@]1(c3ccccc3)CC[C@H](OC(=O)Nc3nnc(C4CC4)s3)CC1)=NS2(=O)=O | 8
55 | COc1cccc2c1C(NC[C@]1(c3ccccc3)CC[C@H](NC(=O)OCC(F)(F)F)CC1)=NS2(=O)=O | 51
56 | CCS(=O)(=O)N[C@H]1CC[C@](CNC2=NS(=O)(=O)c3cccc(OC)c32)(c2ccccc2)CC1 | 14

Organism: Oryctolagus cuniculus
Assay: Toxicity in rabbit assessed as effect on ventricular effective refractory period
Type: organism-based, Cardiac ventricle
Details: in vivo
In short: as §3

Row | Compound | Activity
57 | COc1cccc2c1C(NC[C@]1(c3ccccc3)CC[C@H](OC(=O)Nc3nnc(C4CC4)s3)CC1)=NS2(=O)=O | Non-toxic

— ChEMBL document CHEMBL3621160, “Pseudosaccharin amines as potent and selective KV1.5 blockers” (Bioorg Med Chem Lett, 2015)
